Assay results pooled from the literature.
Cell line: OVCAR-5
Read-out: cell growth or viability

| SMILES | assay | setting | quantity | value |
| --- | --- | --- | --- | --- |
| S=C([S][Au-][P+](CCCCCC[P+]([Au-][S]C(=S)n1cccn1)(c1ccccc1)c1ccccc1)(c1ccccc1)c1ccccc1)n1cccn1 |  |  | GI50 | 3.63 µM |
| CCN1CCN(Cc2ccc(Nc3ncc(F)c(-c4cc(F)c5nc(C)n(C(C)C)c5c4)n3)nc2)CC1 | CCK-8 |  | IC50 | 2.5 µM |
| CC[C@@H]1C=CC(=O)O[C@@H]1C[C@@H](O)[C@H](C)[C@H](OC)[C@@H](C)Cc1ccc(F)cc1 | MTT | 48 h | GI50 | 0.0753 µM |
| COc1ccc(-c2ccc(-c3ccc(C(=N)N)nc3)s2)cc1 | SRB |  | GI50 | 1.67 µM |
| C/C=C/C[C@H](C)[C@@H](OC)[C@@H](C)[C@H](O)C[C@H]1OC(=O)C=C[C@H]1CC | MTT | 48 h | GI50 | 0.0219 µM |
| COc1ccccc1/C=C/C(=O)c1ccc(OC)c(S(N)(=O)=O)c1 | SRB | 48 h | GI50 | 2.2 µM |
| COc1cc(-c2ccc(-c3ccc(C(=N)N)nc3)s2)cc(OC)c1OC | SRB |  | GI50 | 2.1 µM |
| CC[C@@H]1C=CC(=O)O[C@@H]1C[C@@H](O)[C@H](C)[C@H](O)[C@@H](C)Cc1ccc(F)cc1 | MTT | 48 h | GI50 | 0.0165 µM |
| Cc1cc(C)n(C(=S)[S][Au][PH](CCCCCC[PH]([Au][S]C(=S)n2nc(C)cc2C)(c2ccccc2)c2ccccc2)(c2ccccc2)c2ccccc2)n1 |  |  | GI50 | 1.21 µM |
| COc1ccc(C(=O)/C=C/c2cccc(Cl)c2)cc1S(N)(=O)=O | SRB | 48 h | GI50 | 1.9 µM |
| COc1cccc(Oc2ccccc2NC(=O)CNC(=O)c2cccc3ccccc23)c1 | SRB | 48 h | GI50 | 1.12 µM |
